Measurements from different studies.
Each line is one published result; the experiments were not run side by side.
Target: Ephrin type-A receptor 4 (EPHA4, Homo sapiens, UniProt P54764)

Cn1cc(-c2cc(F)cc(N3CCn4c(cc5c4CCCC5)C3=O)c2CO)cc(Nc2ccc(N3CCN(C4COC4)CC3)cn2)c1=O — inhibition (enzyme activity, inhibitor; 0.1 µM): 12%
COc1ncccc1-c1cnn2ccc(N3CCN(C(=O)OC(C)C)CC3)nc12 — remaining binding (binding, competition with immobilised ligand; 1 µM): 100%
Nc1ncc(-c2nc(N3CCOCC3)nc(N3CCOCC3)n2)c(C(F)F)n1 — remaining binding (cell-free assay, competition with immobilised ligand; 10 µM): 94%
COc1cc(Nc2ncc(F)c(Nc3ccc4c(n3)NC(=O)C(C)(C)O4)n2)cc(OC)c1OC — inhibition (binding, competition with immobilised ligand; 10 µM): 69%
Cc1nn(C)cc1-c1nc2c(N3CCN(Cc4ccc(Cl)cc4)CC3)c(Cl)cnc2[nH]1 — remaining binding (binding, competition with immobilised ligand; 1 µM): 100%
CC(C)(C)c1cc(C=C(C#N)C#N)cc(Br)c1O — remaining activity (enzyme activity, inhibitor; 0.5 µM): 94.7%
Cn1cc(-c2cccc(N3CCc4c(sc5c4CC(C)(C)C5)C3=O)c2CO)cc(Nc2ccncn2)c1=O — inhibition (enzyme activity, inhibitor; 1 µM): 3%
O=c1[nH]c2ccccc2n1C1CCN(Cc2ccc(-c3[nH]c4cc5ncnc5cc4nc3-c3ccccc3)cc2)CC1 — remaining signal (cell-free assay; 0.5 µM): 97.1%
Cn1cncc1[C@](O)(COc1ccc(C#N)cc1-c1ccc(OC(F)(F)F)cc1)c1ccc(C#N)cc1 — remaining binding (cell-free assay, competition with immobilised ligand; 1 µM): 100%
